This note sets out measurements from PubChem BioAssay.

The nature of assay [1]: inhibitors of TNFa-induced NFkB p65 translocation, primary screen, imaging, HUVEC, MLSMR starter and 10KST1 sets (AID 438;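 active = inhibition above 20% together with a positive visual image hit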;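 note: compound added about 3h40 before a 20 min TNFalpha stimulation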;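 for inhibition: signal is the nuclear over cytoplasmic p65 intensity ratio per well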). The note with it: HUVEC TNFa-induced p65 nuclear translocation; cell count: measured here: nuclei count (cytotoxicity indicator), at 2.08 µM; inhibition: at 2 µM, stronger effect = higher value, 0% TNFa-plus-vehicle, 100% no-TNFa wells.
Assay [2] is described as follows: endothelial E-selectin expression blockers – imaging, HUVEC, immunofluorescence, MLSMR starter and 10KST1 sets, primary screen (AID 487).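 For inhibition: signal is fraction of cell area covered by stained E-selectin grains.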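 For nuclei count: 100% = median nuclei count of all wells on the same plate.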 The note with it: HUVEC TNFalpha-induced E-selectin immunofluorescence imaging, at 2 µM; inhibition: stronger effect = higher value; nuclei count: measured here: cell number, toxicity.
A short description of assay [3]: Primary imaging screen for DUSP6 inhibitors that restore phospho-Erk in transfected HeLa cells, chemical complementation (AID 609;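 active = compounds giving at least 50% inhibition in the cell-based MKP-3 phosphatase rescue imaging test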;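 for inhibition: phospho-Erk level distribution per well compared with pooled transfected vehicle control wells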). The note with it: HeLa MKP-3 transfected, phospho-Erk imaging KS statistic, at 10 µM, cells stimulated with TPA for 15 min.
Assay [4] has as its target Dual specificity protein phosphatase 6 (Homo sapiens) (UniProt Q16828). The assay is described as above. The note with it: HeLa MKP-3 transfected, phospho-Erk imaging KS statistic; at 10 µM; stronger effect = higher value; cells stimulated with TPA for 15 min.
The target in assay [5] is Voltage-gated potassium channel subunit beta-2 (Rattus norvegicus) (UniProt P62483). The assay is described as follows: inhibitors of rat Kvbeta2 reductase activity – biochemical, NADPH fluorescence, primary screen (AID 622;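 active = fluorescence slope higher than the sample average by over 3 SD, cut at about -0.22 in these data, passing the limit was not always enough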;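 note: slope of raw intensity against log time taken from 70 to 1610 s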). The conditions noted are these: recombinant KvBeta, 4-cyanobenzaldehyde reduction, at 10 µM, stronger effect = higher value.
Assay [6] has the same target. As to the kind of experiment: enhancers of rat Kvbeta2 NADPH turnover – biochemical, NADPH fluorescence, primary screen (AID 623;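 active = NADPH fluorescence slope more negative than the mean of all samples by about 3 SD, 99.7% confidence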;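 note: fluorescence intensity change per second fitted from 20 to 320 s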). The conditions noted are these: Recombinant KvBeta, NADPH fluorescence decrease slope, 10 min; at 10 µM; stronger effect = lower value.
Assay [7] has as its target Muscarinic acetylcholine receptor M4 (Homo sapiens) (UniProt P08173). The assay is described as follows: M4-linked GIRK flux change, two-sided – cell-based, HEK293 M4/GIRK, thallium flux, BTC-AM, M4 allosteric agonist project, primary screen (AID 625;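 active = fluorescence slope after compound addition differing from the mean of all tested samples at 99.7% confidence, mostly higher but some lower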;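 note: thallium influx through GIRK channels coupled to M4 in HEK293 cells with BTC-AM dye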). The conditions noted are these: at 10 µM, actives lie on both sides. The method, boiled down:
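Assay system: HEK293 cells with M4 receptor and GIRK channels / Controls: carbachol and DMSO controls / Schedule: 1 h dye loading, 2 min kinetic read / Technique: kinetic fluorescence with BTC-AM dye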

Assay [8] can be described thus: inhibitors of larval lipid processing in zebrafish, primary screen, whole organism, PED6 fluorescence, gall bladder and intestine (AID 686;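 active = a full or partial loss of lipid-probe fluorescence in the fish gall bladder, intestine or both, judged by eye; inactive = no fluorescence loss, or compound toxic to the fish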;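 note: larvae 5 to 7 days old with five fish per well; signal comes from phospholipase A2 cleavage of quenched PED6 carried via bile; overnight exposure to compound and PED6 before scoring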). The conditions noted are these: Zebrafish larvae PED6 lipid processing, fluorescence scoring; screened at 20 µM (by protocol). The method in brief:
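Doses: 20 µM single dose. Test system: live zebrafish larvae aged 5-7 days, whole organism. Quantity: five larvae per well. Measured by: By-eye fluorescence microscopy. Reagent: ingested quenched lipid PED6 at 100 nM. Read-out: visual per-well fluorescence inhibition score. Times: overnight exposure of larvae to compound plus PED6.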

Assay [9] can be described thus: loss of swimming-algae plug formation – whole organism, Chlamydomonas reinhardtii, WT vs cilia-less mutant, absorbance, 96-well, primary screen (AID 463189;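 active = inhibition at or above 50% relative to wild type and mutant plate controls; inactive = inhibition below 50%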;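 note: 0% = wild type cc124 cells in DMSO and 100% = ciliumless bld1 mutant cells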). The note with it: Chlamydomonas reinhardtii gravitaxis, OD600 absorbance, 2 days; at 10 µM; stronger effect = higher value.
The mark [10] stands for this setting: measured here: cell density z-score.
Where [11] appears, read: measured here: nuclear c-Myc green intensity z-score.
The mark [12] stands for this setting: measured here: nuclear pErk red intensity z-score, stronger effect = higher value.

Active and inactive are the calls of the source.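 Rule for the calls, unless noted: active = visually confirmed hit in the image check and inhibition above 20%; inconclusive = visually confirmed hit but inhibition not above 20%; inactive = no visual hit in the image check.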

Muscarinic acetylcholine receptor M4 (Homo sapiens), sequence (P08173 whole entry, looked up): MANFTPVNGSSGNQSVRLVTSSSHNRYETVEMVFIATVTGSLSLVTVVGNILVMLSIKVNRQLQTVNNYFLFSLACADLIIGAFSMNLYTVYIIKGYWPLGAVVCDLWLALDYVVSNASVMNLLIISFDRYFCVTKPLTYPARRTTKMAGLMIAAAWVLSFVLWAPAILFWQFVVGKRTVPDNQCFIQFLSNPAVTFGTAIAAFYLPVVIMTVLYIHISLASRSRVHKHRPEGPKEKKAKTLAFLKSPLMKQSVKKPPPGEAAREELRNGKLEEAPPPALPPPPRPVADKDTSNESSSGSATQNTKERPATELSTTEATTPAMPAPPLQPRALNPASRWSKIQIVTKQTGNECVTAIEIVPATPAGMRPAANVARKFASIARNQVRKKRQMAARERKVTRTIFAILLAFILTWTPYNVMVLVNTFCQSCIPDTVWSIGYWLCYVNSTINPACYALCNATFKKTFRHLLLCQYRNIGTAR
Dual specificity protein phosphatase 6 (Homo sapiens), sequence (Q16828 whole entry, looked up): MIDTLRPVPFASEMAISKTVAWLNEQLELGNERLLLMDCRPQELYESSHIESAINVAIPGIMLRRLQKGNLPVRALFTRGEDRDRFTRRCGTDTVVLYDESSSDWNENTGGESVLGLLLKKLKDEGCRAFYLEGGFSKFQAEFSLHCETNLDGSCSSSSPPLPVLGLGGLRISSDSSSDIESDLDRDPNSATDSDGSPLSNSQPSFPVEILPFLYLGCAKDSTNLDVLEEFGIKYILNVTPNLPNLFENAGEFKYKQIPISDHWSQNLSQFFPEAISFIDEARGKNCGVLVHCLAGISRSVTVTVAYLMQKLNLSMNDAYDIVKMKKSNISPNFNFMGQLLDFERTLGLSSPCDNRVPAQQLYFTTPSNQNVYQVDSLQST
Voltage-gated potassium channel subunit beta-2 (Rattus norvegicus), sequence (P62483 whole entry, looked up): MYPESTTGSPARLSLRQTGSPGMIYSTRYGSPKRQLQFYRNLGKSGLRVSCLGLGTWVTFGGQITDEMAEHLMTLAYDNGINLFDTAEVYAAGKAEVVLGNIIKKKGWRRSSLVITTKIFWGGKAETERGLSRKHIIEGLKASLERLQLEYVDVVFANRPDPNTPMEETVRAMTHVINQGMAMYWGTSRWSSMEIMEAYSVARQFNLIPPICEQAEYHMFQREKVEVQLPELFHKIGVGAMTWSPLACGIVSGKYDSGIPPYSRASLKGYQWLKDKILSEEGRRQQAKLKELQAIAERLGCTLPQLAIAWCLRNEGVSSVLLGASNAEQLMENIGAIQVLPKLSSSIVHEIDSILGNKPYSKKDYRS

What is called inhibition is the drop in the measured response relative to a control, in per cent. As to `Cc1nnc2n(C3CCCCC3)c(=O)c3c4c(sc3n12)COC(C)(C)C4`, in assay [1], the cell count came out at 471. Further, the inhibition in [1] is -0.7% (inactive); in assay [2], -19% (inactive); in assay [4], -3.97% (inactive); in assay [9], 11.1% (inactive). The same molecule registered a nuclei count in assay [2] of 96.4%. In addition, the z-score in [3] (setting [10]) was -2.3; in assay [3] (setting [11]) it was 1.13; in assay [3] (setting [12]) it was -0.467. Moreover, the fluorescence slope in assay [5] is -0.389 (inactive); in assay [7] it was 0.00567 (inactive). Besides, the NADPH fluorescence slope in assay [6] was 7.7e-06 (inactive). Besides, the result in assay [8] was inactive.

For the molecule `CC(=O)NC(=O)Nc1sc(=S)n(C)c1C`, the cell count in assay [1] is 329. Moreover, the inhibition in [1] was -4.5% (inactive); in [2] it was -21.6% (inactive); in assay [4], 9.82% (inactive); in assay [9], 30.1% (inactive). The same molecule registered a nuclei count in [2] of 71.6%. Further, the z-score in assay [3] (setting [10]) was 0.847; in assay [3] (setting [11]) it was -2.04; in assay [3] (setting [12]), 0.71. The fluorescence slope in assay [5] is -0.515 (inactive); in assay [7], 0.00528 (inactive). Moreover, the NADPH fluorescence slope in assay [6] was 4.8e-06 (inactive). Moreover, in [8], the call was inactive.

Turning to `COCCCNC(=O)c1c(N)n(/N=C/c2cccnc2)c2nc3ccccc3nc12`, the cell count in [1] is 719. In addition, the inhibition was 4.4% (inactive) in [1], 0.4% (inactive) in assay [2], 4.25% (inactive) in [4] and -6.04% (inactive) in assay [9]. Further, the nuclei count in [2] was 113%. Besides, the z-score in assay [3] (setting [10]) is -0.256; in [3] (setting [11]) it was 0.735; in [3] (setting [12]), 2.99. Moreover, the fluorescence slope is -0.253 (inactive) in [5] and 0.00597 (inactive) in assay [7]. Also, in assay [6], the NADPH fluorescence slope is -3.5e-06 (inactive). Besides, the molecule was classed as inactive in assay [8].

Take `Cc1nc2c(c(N3CCOCC3)n1)OCC(=O)N2`: the cell count in assay [1] was determined as 562. Also, the inhibition in [1] was -5.6% (inactive); in assay [2], -63.7% (inactive); in [4] it was -4.59% (inactive); in assay [9], 31.8% (inactive). This molecule yielded a nuclei count in assay [2] of 132%. The values for the z-score in [3] (setting [10]), in assay [3] (setting [11]) and in assay [3] (setting [12]) were -1.14, 0.329 and 1.34, respectively. In addition, the fluorescence slope in assay [5] is -0.454 (inactive); in assay [7] it was 0.00529 (inactive). Also, the NADPH fluorescence slope in [6] is -9.1e-05 (inactive). Moreover, the molecule was called inactive in assay [8].

`c1ccc2c(c1)CCN(c1ncnc3c1[nH]c1ccccc13)C2`: the cell count in assay [1] amounted to 585. The inhibition in [1] is -19.2% (inactive); in assay [2], -59.1% (inactive); in assay [4] it was -4.59% (inactive); in [9] it was 42.6% (inactive). The same molecule registered a nuclei count in assay [2] of 172%. Further, the z-score in assay [3] (setting [10]) was 0.335; in assay [3] (setting [11]) it was -1.2; in assay [3] (setting [12]), 1.56. For the same molecule, the results for the fluorescence slope in [5] and in [7] were -0.388 (inactive) and 0.00488 (inactive), respectively. Besides, the NADPH fluorescence slope in assay [6] was -1.5e-05 (inactive). Besides, the molecule was classed as inactive in assay [8].

As to `Cc1ccc(-c2nn(CCC(=O)NCC3CCCO3)c(=O)c3ccccc23)cc1` (stereo unspecified), in [1], the cell count was determined as 465. For the same molecule, the inhibition in [1] is -2.6% (inactive); in assay [2], -99.3% (inactive); in assay [4], -7.28% (inactive); in assay [9] it was -0.115% (inactive). Moreover, the nuclei count in [2] amounted to 155%. Further, the z-score in [3] (setting [10]) was -0.415; in assay [3] (setting [11]) it was 0.704; in assay [3] (setting [12]), -0.137. Besides, the fluorescence slope in assay [5] was -0.422 (inactive); in assay [7] it was 0.0051 (inactive). In addition, in assay [6], the NADPH fluorescence slope is -5.3e-05 (inactive). In addition, in assay [8], the molecule was called inactive.

As for `CCCCC(=O)NC(Nc1ccc(C)cn1)(C(=O)OCC)C(F)(F)F` (stereo unspecified), in assay [1], the cell count came to 651. In addition, the inhibition was -16.3% (inactive) in assay [1], -59% (inactive) in assay [2], 1.63% (inactive) in assay [4] and -0.324% (inactive) in [9]. Further, in assay [2], the nuclei count was 156%. The figures for the z-score in assay [3] (setting [10]), in [3] (setting [11]) and in assay [3] (setting [12]) were 0.317, -1.54 and 1.99, respectively. Also, the fluorescence slope in [5] is -0.481 (inactive); in assay [7] it was 0.00419 (inactive). In addition, the NADPH fluorescence slope in assay [6] is -4.4e-05 (inactive). Also, the molecule was called inactive in [8].
